Assay [1] deals with T1, Beta-hexosaminidase subunit beta (Homo sapiens) (UniProt P07686).
T1 sequence (whole entry): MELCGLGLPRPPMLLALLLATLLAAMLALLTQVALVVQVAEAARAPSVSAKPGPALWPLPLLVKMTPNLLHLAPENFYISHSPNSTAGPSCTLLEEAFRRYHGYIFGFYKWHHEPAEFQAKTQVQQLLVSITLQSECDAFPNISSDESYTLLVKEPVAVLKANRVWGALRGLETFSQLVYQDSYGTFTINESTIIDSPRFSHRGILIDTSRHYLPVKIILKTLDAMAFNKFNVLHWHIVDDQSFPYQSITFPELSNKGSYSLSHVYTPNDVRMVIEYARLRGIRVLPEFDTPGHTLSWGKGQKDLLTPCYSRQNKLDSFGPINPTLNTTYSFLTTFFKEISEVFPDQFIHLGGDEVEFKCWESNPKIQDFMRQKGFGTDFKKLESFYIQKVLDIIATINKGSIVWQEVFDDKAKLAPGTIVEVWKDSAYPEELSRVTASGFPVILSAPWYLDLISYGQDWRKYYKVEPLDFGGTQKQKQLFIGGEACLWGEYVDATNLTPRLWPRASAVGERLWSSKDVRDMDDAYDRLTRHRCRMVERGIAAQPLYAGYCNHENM
The assay can be described thus: Inhibition of human placental lysosomal hexosaminidase B at 5 uM.

Assay [2] can be described thus: Competitive inhibition of Streptomyces plicatus hexosaminidase.
In a further assay the test system is HT-29. Nature of the assay: Induction of hyper-O-GlcNAc-ylation in human HT-29 cells assessed as increase of O-GlcNAc level at 40 uM after 48 hrs Western blotting. In kind it is functional, cell-based. Summed up:
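HT-29 cells seeded at 1.0 × 10^5 per well in McCoy's 5a + 10% FBS, with or without 40 μM inhibitor, 37 °C for 2 days. Lysed in Tris pH 8.0/DTT/Triton X-100 with protease inhibitors and sonicated. 20 μg protein per lane run on 10% SDS gel and blotted. Probed with anti-O-GlcNAc RL2 (1:1000) and IR-dye anti-mouse secondary; infrared imaging.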
For orientation: A western blot detects proteins with antibodies after separation by electrophoresis.

Another assay relates to HeLa. The assay can be described thus: Induction of hyper-O-GlcNAc-ylation in human HeLa cells assessed as increase of O-GlcNAc level at 40 uM after 48 hrs Western blotting. It counts as functional, cell-based. Summed up:
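HeLa cells seeded at 1.0 × 10^5 per well in DMEM + 10% FBS, ±40 μM inhibitor, 37 °C, 2 days. Washed in PBS, pelleted and lysed with M-PER reagent. Equal protein (20 μg) separated on 10% gel. Western blot with RL2 anti-O-GlcNAc (1:1000) and IR-dye anti-mouse secondary; infrared imaging.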

The target in assay [3] is T2, Solute carrier family 2, facilitated glucose transporter member 4 (Mus musculus) (UniProt P14142).
T2 sequence (whole entry): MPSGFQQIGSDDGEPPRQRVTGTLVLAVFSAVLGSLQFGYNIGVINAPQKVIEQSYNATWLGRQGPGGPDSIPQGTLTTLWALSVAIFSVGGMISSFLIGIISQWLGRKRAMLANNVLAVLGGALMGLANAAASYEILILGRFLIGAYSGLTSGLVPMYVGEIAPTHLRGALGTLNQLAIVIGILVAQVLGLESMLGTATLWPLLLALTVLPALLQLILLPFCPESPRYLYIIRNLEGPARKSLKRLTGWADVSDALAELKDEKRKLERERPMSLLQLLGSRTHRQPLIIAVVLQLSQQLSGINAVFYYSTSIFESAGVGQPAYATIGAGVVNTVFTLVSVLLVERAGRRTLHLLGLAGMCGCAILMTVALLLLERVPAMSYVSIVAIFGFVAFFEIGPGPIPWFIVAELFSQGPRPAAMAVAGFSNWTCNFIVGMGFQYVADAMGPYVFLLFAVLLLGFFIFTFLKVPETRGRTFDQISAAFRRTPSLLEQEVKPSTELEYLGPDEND
Nature of the assay: Inhibition of insulin-induced GLUT4 translocation into plasma membrane of mouse differentiated 3T3L1 cells at 40 uM after 16 hrs by Western blotting relative to control. The conditions noted are these: 3T3-L1. Summed up:
(§1)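 Differentiated 3T3-L1 adipocytes (day 8) were held 16 h in serum-free DMEM with 4 mM glucose, with or without 40 μM inhibitor. They were re-fed and stimulated with 30 nM insulin for 20 min. Surface GLUT4 was photolabeled with 250 μM Bio-ATB-BMPA at 300 nm. Lysate (600 μg) underwent streptavidin pull-down and anti-GLUT4 immunoblotting, and surface GLUT4 was compared with untreated cells.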

The subject of a further assay is 3T3-L1. Nature of the assay: Effect on GLUT4 level in mouse differentiated 3T3L1 cells. It counts as functional, cell-based. A digest of the protocol: as §1
The target in assay [4] is T3, Beta-hexosaminidase subunit alpha (Homo sapiens) (UniProt P06865).
T3 sequence (whole entry): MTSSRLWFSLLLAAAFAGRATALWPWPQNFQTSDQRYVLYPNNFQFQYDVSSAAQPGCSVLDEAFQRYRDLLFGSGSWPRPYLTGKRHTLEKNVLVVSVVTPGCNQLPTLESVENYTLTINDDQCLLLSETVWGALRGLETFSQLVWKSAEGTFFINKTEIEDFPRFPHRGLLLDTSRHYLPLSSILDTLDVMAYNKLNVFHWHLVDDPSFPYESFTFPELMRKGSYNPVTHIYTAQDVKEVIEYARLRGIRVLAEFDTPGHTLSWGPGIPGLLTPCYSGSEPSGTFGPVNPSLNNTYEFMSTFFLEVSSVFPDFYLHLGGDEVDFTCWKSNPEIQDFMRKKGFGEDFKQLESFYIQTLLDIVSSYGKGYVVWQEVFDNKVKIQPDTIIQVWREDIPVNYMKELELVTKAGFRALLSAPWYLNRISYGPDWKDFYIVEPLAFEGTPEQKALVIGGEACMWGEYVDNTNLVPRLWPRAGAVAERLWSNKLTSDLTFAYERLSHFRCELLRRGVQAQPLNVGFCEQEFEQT
Nature of the assay: Inhibition of human placental lysosomal hexosaminidase A at 5 uM. Summed up:
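Human placental Hex A was incubated with 50 μM fluorescein di(GlcNAc) substrate ± 5 μM inhibitor in 100 mM citrate/phosphate pH 6.5 without GalNAc at 37 °C for 30 min. The reaction was stopped with 0.5 M Na2CO3 and read by fluorescence (ex 485 / em 535 nm). Percent inhibition was taken against activity without inhibitor.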

In assay [5] the target is RAC-alpha serine/threonine-protein kinase (Mus musculus) (UniProt P31750). The assay can be described thus: Activation of AKT.
Chain of RAC-alpha serine/threonine-protein kinase (Mus musculus) (P31750 whole entry, looked up): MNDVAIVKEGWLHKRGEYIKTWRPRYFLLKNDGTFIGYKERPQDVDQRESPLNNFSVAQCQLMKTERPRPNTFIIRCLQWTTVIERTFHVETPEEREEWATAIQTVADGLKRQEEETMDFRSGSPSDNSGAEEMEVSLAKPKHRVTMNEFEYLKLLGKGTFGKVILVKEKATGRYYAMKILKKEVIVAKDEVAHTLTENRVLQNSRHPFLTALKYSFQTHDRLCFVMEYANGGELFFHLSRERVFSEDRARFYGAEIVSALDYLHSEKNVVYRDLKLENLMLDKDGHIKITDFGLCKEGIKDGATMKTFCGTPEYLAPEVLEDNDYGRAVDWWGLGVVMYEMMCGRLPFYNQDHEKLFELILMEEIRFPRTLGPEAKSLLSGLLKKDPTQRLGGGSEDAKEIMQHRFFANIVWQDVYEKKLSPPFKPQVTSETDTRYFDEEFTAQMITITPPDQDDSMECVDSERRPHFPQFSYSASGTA
The target of assay [6] is 3-phosphoinositide-dependent protein kinase 1 (Mus musculus) (UniProt Q9Z2A0). The assay can be described thus: Activation of PDK1.
Chain of 3-phosphoinositide-dependent protein kinase 1 (Mus musculus) (Q9Z2A0 whole entry, looked up): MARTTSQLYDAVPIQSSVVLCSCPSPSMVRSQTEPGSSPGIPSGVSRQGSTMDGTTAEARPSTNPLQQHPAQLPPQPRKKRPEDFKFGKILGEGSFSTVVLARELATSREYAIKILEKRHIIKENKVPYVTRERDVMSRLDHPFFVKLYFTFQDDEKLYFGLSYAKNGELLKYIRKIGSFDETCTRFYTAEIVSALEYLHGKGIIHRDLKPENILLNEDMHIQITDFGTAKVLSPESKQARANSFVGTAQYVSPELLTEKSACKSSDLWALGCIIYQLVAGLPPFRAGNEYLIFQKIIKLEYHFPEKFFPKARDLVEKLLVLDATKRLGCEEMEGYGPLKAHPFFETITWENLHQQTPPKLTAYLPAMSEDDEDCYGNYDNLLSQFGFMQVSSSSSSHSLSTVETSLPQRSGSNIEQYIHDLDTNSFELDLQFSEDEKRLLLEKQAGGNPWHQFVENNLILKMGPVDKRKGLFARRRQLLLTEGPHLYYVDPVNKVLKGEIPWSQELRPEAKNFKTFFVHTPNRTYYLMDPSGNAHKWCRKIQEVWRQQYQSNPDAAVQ
A further assay has as its target T4, Protein O-GlcNAcase (Homo sapiens, UniProt O60502).
T4 sequence (O60502 whole entry): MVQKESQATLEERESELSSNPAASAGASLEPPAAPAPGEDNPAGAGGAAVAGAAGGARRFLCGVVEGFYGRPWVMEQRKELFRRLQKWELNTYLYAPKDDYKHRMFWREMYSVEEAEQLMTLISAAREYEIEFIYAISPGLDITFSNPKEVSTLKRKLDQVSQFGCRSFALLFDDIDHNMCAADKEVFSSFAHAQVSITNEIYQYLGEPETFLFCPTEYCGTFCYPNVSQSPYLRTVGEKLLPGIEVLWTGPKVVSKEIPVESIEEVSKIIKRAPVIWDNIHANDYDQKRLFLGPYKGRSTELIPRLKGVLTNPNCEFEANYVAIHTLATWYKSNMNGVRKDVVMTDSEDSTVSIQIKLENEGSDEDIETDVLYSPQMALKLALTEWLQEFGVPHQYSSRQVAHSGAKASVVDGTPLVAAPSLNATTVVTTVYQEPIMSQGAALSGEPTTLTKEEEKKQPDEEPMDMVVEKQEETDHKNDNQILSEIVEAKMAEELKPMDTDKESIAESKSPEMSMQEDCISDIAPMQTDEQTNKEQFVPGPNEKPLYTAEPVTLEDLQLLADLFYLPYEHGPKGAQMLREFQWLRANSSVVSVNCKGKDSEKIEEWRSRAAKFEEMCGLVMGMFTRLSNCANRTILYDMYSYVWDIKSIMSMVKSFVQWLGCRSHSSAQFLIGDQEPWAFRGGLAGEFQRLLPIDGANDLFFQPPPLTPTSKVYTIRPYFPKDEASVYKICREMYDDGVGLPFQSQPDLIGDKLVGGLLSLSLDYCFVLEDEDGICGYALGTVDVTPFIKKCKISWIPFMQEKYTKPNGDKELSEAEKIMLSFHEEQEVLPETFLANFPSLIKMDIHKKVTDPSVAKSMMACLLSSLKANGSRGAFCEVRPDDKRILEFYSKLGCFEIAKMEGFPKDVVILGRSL
Nature of the assay: Inhibition of human O-GlcNAcase after 5 mins by Lineweaver-Burke plot analysis.

The source made the active and inactive calls. No cut-off for these calls is given here.

Broadly, the inhibition is the share of the control response that was lost under treatment. As usually defined, the Ki is a dissociation constant, usually derived from enzyme kinetics or from competition with a known ligand.

In the case of `CC1=N[C@@H]2[C@@H](O)[C@H](O)[C@@H](CO)O[C@@H]2S1`, the inhibition result in [1] and in [4] was “Active” throughout. Moreover, affinity in [2] was put at a Ki of 20 µM. Besides, the result (in the assay on HT-29; in the assay on HeLa; in assay [5]; in assay [6]) was Active. The same molecule displayed an inhibition in [3] of 43%. In addition, in the assay with 3T3-L1, the result was inactive.
As to `CC1=N[C@@H]2[C@@H](O)[C@H](O)[C@@H](CO)O[C@@H]2[Se]1`, the inhibition result in assay [1] and in assay [4] was “Active” in each case. Also, the inhibition constant (Ki) was 0.7 µM on Protein O-GlcNAcase and 170 µM in assay [2]. Besides, the result (with HT-29; in the assay with HeLa; in assay [5]; in assay [6]) was Active. The inhibition in assay [3] worked out at 16.3%. Further, the outcome in the assay with 3T3-L1 was inactive.
